Measurements from ChEMBL document CHEMBL3525946, “Species comparison of in vivo P-glycoprotein-mediated brain efflux using mdr1a-deficient rats and mice” (Drug Metab Dispos, 2012).

Tests used:
[1] = Total plasma concentration in mdr1a-deficient rat at 5 mg/kg/day administered through continuous minipump treatment for 3 days by UPLC-MS analysis; format: ADME, organism-based; settings: other: continuous minipump
Summary of the method: (§1)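 Drug was infused subcutaneously by osmotic minipump for 3 days to steady state, at 1 µl/h in mice and 10 µl/h in rats, with doses derived from body weight and delivery rate. Animals were decapitated. Plasma came from EDTA trunk blood spun at 5000 g for 10 min at 4 °C. Whole brain was homogenised 1:4 in 70% acetonitrile and the supernatant kept. Samples were protein-precipitated with internal standard and analysed by UPLC. n=3-5, mean ± SEM.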

[2] = Percentage unbound in Sprague-Dawley rat plasma at 1 uM after 5 hrs by equilibrium dialysis method; format: ADME, cell-free
Summary of the method: (§2)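 Equilibrium dialysis (12-14 kDa membrane) of plasma or brain homogenate from naïve male Sprague-Dawley rats or Crl:NMRI(Han) mice. Donor side spiked to 1 µM final; receiver phosphate buffer pH 7.4; 37°C for 5 h. Buffer phase quantified by LC-MS. Brain fu corrected for homogenate dilution to intact tissue. Mean of two independent determinations.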

[3] = Unbound brain to plasma partition coefficient of the compound in wild type Crl:CF1 mouse expressing Abcb1a mutant at 4 mg/kg/day administered through continuous minipump treatment for 3 days; format: ADME, organism-based; settings: other: continuous minipump, read-out: K(p,uu,brain)
Summary of the method: (§3)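 Kp,uu = Cbrain,total × fu,brain / Cplasma,total × fu,plasma, using steady-state totals from 3-day subcutaneous minipump infusion. Free fractions came from equilibrium dialysis (12-14 kDa membrane) of naive Sprague-Dawley rat or NMRI mouse plasma or brain homogenate spiked to 1 µM final, against pH 7.4 phosphate buffer for 5 h at 37 °C, read by LC-MS and corrected for brain dilution. fu is the mean of two determinations.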

[4] = Total drug level in wild type Sprague-Dawley rat brain expressing Abcb1a at 5 mg/kg/day administered through continuous minipump treatment for 3 days by UPLC-MS analysis; format: ADME, organism-based; settings: other: continuous minipump, read-out: Drug uptake; summary of the method: as §1
[5] = Total brain to plasma partition coefficient of the compound in wild type Sprague-Dawley rat expressing Abcb1a at 5 mg/kg/day administered through continuous minipump treatment for 3 days; settings: brain and plasma, other: continuous minipump
[6] = Percentage unbound in Sprague-Dawley rat brain at 1 uM after 5 hrs by equilibrium dialysis method; format: ADME, tissue-based; summary of the method: as §2
[7] = Total drug level in wild type Crl:CF1 mouse brain expressing Abcb1a mutant at 4 mg/kg/day administered through continuous minipump treatment for 3 days by UPLC-MS analysis; format: ADME, organism-based; settings: other: continuous minipump, read-out: Drug uptake; summary of the method: as §1
[8] = Total plasma concentration in mdr1a-deficient mouse at 4 mg/kg/day administered through continuous minipump treatment for 3 days by UPLC-MS analysis; format: ADME, organism-based; settings: other: continuous minipump; summary of the method: as §1
[9] = Total brain to plasma partition coefficient of the compound in wild type Crl:CF1 mouse expressing Abcb1a mutant at 4 mg/kg/day administered through continuous minipump treatment for 3 days; settings: brain and plasma, other: continuous minipump
[10] = Percentage unbound in Crl:NMRI(Han) mouse brain at 1 uM after 5 hrs by equilibrium dialysis method; format: ADME, tissue-based; summary of the method: as §2
[11] = Total brain to plasma partition coefficient of the compound in mdr1a-deficient Sprague-Dawley rat at 5 mg/kg/day administered through continuous minipump treatment for 3 days; settings: brain and plasma, other: continuous minipump
[12] = Total drug level in mdr1a-deficient mouse brain at 4 mg/kg/day administered through continuous minipump treatment for 3 days by UPLC-MS analysis; format: ADME, organism-based; settings: other: continuous minipump, read-out: Drug uptake; summary of the method: as §1
[13] = Unbound brain to plasma partition coefficient of the compound in wild type Sprague-Dawley rat expressing Abcb1a at 5 mg/kg/day administered through continuous minipump treatment for 3 days; format: ADME, organism-based; settings: other: continuous minipump, read-out: K(p,uu,brain); summary of the method: as §3
[14] = Total drug level in mdr1a-deficient rat brain at 5 mg/kg/day administered through continuous minipump treatment for 3 days by UPLC-MS analysis; format: ADME, organism-based; settings: other: continuous minipump, read-out: Drug uptake; summary of the method: as §1
[15] = Unbound brain to plasma partition coefficient of the compound in mdr1a-deficient rat at 5 mg/kg/day administered through continuous minipump treatment for 3 days; format: ADME, organism-based; settings: other: continuous minipump, read-out: K(p,uu,brain); summary of the method: as §3
[16] = Total plasma concentration in wild type Crl:CF1 mouse expressing Abcb1a mutant at 4 mg/kg/day administered through continuous minipump treatment for 3 days by UPLC-MS analysis; format: ADME, organism-based; settings: other: continuous minipump; summary of the method: as §1
[17] = Percentage unbound in Crl:NMRI(Han) mouse plasma at 1 uM after 5 hrs by equilibrium dialysis method; format: ADME, cell-free; summary of the method: as §2
[18] = Unbound brain to plasma partition coefficient of the compound in mdr1a-deficient mouse at 4 mg/kg/day administered through continuous minipump treatment for 3 days; format: ADME, organism-based; settings: other: continuous minipump, read-out: K(p,uu,brain); summary of the method: as §3
[19] = Total brain to plasma partition coefficient of the compound in mdr1a-deficient mouse at 4 mg/kg/day administered through continuous minipump treatment for 3 days; settings: other: continuous minipump
[20] = Total plasma concentration in wild type Sprague-Dawley rat expressing Abcb1a at 5 mg/kg/day administered through continuous minipump treatment for 3 days by UPLC-MS analysis; format: ADME, organism-based; settings: other: continuous minipump; summary of the method: as §1
[21] = Total brain to plasma partition coefficient of the compound in wild type Crl:CF1 mouse expressing Abcb1a mutant at 12 mg/kg/day administered through continuous minipump treatment for 3 days; format: ADME, organism-based; settings: brain and plasma, other: continuous minipump
Summary of the method: (§4)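 Rats (SD-Abcb1a knockout or wild-type, 350-500 g) or mice (Crl:CF1-Abcb1a mutant or CF-1 background, 25-45 g) received drug by subcutaneous osmotic minipump (pump content as free base) for 3 days to steady state. After decapitation, trunk EDTA plasma and whole brain (homogenised 1:4 in 70% acetonitrile) were assayed by UPLC. Kp = total brain/total plasma concentration. n=3-5, mean ± SEM.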

[22] = Unbound brain to plasma partition coefficient of the compound in wild type Sprague-Dawley rat expressing Abcb1a at 9 mg/kg/day administered through continuous minipump treatment for 3 days; format: ADME, organism-based; settings: other: continuous minipump, read-out: K(p,uu,brain)
[23] = Total brain to plasma partition coefficient of the compound in mdr1a-deficient rat at 9 mg/kg/day administered through continuous minipump treatment for 3 days; format: ADME, organism-based; settings: brain and plasma, other: continuous minipump
[24] = Unbound brain to plasma partition coefficient of the compound in mdr1a-deficient mouse at 12 mg/kg/day administered through continuous minipump treatment for 3 days; format: ADME, organism-based; settings: other: continuous minipump, read-out: K(p,uu,brain); summary of the method: as §3
[25] = Total drug level in wild type Crl:CF1 mouse brain expressing Abcb1a mutant at 12 mg/kg/day administered through continuous minipump treatment for 3 days by UPLC-MS analysis; format: ADME, organism-based; settings: other: continuous minipump, read-out: Drug uptake; summary of the method: as §1
[26] = Total plasma concentration in wild type Crl:CF1 mouse expressing Abcb1a mutant at 12 mg/kg/day administered through continuous minipump treatment for 3 days by UPLC-MS analysis; format: ADME, organism-based; settings: other: continuous minipump; summary of the method: as §1
[27] = Total plasma concentration in wild type Sprague-Dawley rat expressing Abcb1a at 9 mg/kg/day administered through continuous minipump treatment for 3 days by UPLC-MS analysis; format: ADME, organism-based; settings: other: continuous minipump; summary of the method: as §1
[28] = Total brain to plasma partition coefficient of the compound in mdr1a-deficient mouse at 12 mg/kg/day administered through continuous minipump treatment for 3 days; format: ADME, organism-based; settings: other: continuous minipump; summary of the method: as §4
[29] = Total plasma concentration in mdr1a-deficient rat at 9 mg/kg/day administered through continuous minipump treatment for 3 days by UPLC-MS analysis; format: ADME, organism-based; settings: other: continuous minipump; summary of the method: as §1
[30] = Total plasma concentration in mdr1a-deficient mouse at 12 mg/kg/day administered through continuous minipump treatment for 3 days by UPLC-MS analysis; format: ADME, organism-based; settings: other: continuous minipump; summary of the method: as §1
[31] = Unbound brain to plasma partition coefficient of the compound in mdr1a-deficient rat at 9 mg/kg/day administered through continuous minipump treatment for 3 days; format: ADME, organism-based; settings: other: continuous minipump, read-out: K(p,uu,brain)
[32] = Total drug level in wild type Sprague-Dawley rat brain expressing Abcb1a at 9 mg/kg/day administered through continuous minipump treatment for 3 days by UPLC-MS analysis; format: ADME, organism-based; settings: other: continuous minipump, read-out: Drug uptake; summary of the method: as §1
[33] = Total brain to plasma partition coefficient of the compound in wild type Sprague-Dawley rat expressing Abcb1a at 9 mg/kg/day administered through continuous minipump treatment for 3 days; format: ADME, organism-based; settings: brain and plasma, other: continuous minipump
[34] = Total drug level in mdr1a-deficient mouse brain at 12 mg/kg/day administered through continuous minipump treatment for 3 days by UPLC-MS analysis; format: ADME, organism-based; settings: other: continuous minipump, read-out: Drug uptake; summary of the method: as §1
[35] = Unbound brain to plasma partition coefficient of the compound in wild type Crl:CF1 mouse expressing Abcb1a mutant at 12 mg/kg/day administered through continuous minipump treatment for 3 days; format: ADME, organism-based; settings: other: continuous minipump, read-out: K(p,uu,brain); summary of the method: as §3
[36] = Total drug level in mdr1a-deficient rat brain at 9 mg/kg/day administered through continuous minipump treatment for 3 days by UPLC-MS analysis; format: ADME, organism-based; settings: other: continuous minipump, read-out: Drug uptake; summary of the method: as §1

Cc1nc2n(c(=O)c1CCN1CCC(c3noc4cc(F)ccc34)CC1)CCCC2 [RISPERIDONE]
concentration at 72 h [1]: 168 ng/mL | fraction unbound at 5 h, 1 µM [2]: 0.11 | Kp uu at 72 h [3]: 0.11 | concentration at 72 h [4]: 41 ng/g | Kp at 72 h [5]: 0.22 | fraction unbound at 5 h, 1 µM [6]: 0.09 | concentration at 72 h [7]: 21 ng/g | concentration at 72 h [8]: 40 ng/mL | Kp at 72 h [9]: 0.52 | fraction unbound at 5 h, 1 µM [10]: 0.058 | Kp at 72 h [11]: 1.9 | concentration at 72 h [12]: 149 ng/g | Kp uu at 72 h [13]: 0.17 | concentration at 72 h [14]: 295 ng/g | Kp uu at 72 h [15]: 1.4 | concentration at 72 h [16]: 43 ng/mL | fraction unbound at 5 h, 1 µM [17]: 0.27 | Kp uu at 72 h [18]: 0.81 | Kp at 72 h [19]: 3.8 | concentration at 72 h [20]: 194 ng/mL

COc1ccc(C(CN(C)C)C2(O)CCCCC2)cc1.Cl (stereo not given) [VENLAFAXINE HYDROCHLORIDE]
fraction unbound at 5 h, 1 µM [2]: 0.64 | Kp at 72 h [21]: 4.7 | Kp uu at 72 h [22]: 0.45 | Kp at 72 h [23]: 6.3 | fraction unbound at 5 h, 1 µM [6]: 0.092 | Kp uu at 72 h [24]: 1.4 | fraction unbound at 5 h, 1 µM [10]: 0.18 | concentration at 72 h [25]: 403 ng/g | concentration at 72 h [26]: 85 ng/mL | concentration at 72 h [27]: 50 ng/mL | Kp at 72 h [28]: 8.3 | concentration at 72 h [29]: 63 ng/mL | concentration at 72 h [30]: 105 ng/mL | Kp uu at 72 h [31]: 0.89 | concentration at 72 h [32]: 158 ng/g | fraction unbound at 5 h, 1 µM [17]: > 0.99 | Kp at 72 h [33]: 3.3 | concentration at 72 h [34]: 828 ng/g | Kp uu at 72 h [35]: 0.86 | concentration at 72 h [36]: 389 ng/g
